Measurements published in ChEMBL document CHEMBL4376891, “Benzenesulfonamide Derivatives as Calcium/Calmodulin-Dependent Protein Kinase Inhibitors and Antiviral Agents against Dengue and Zika Virus Infections” (J Med Chem, 2020).
Activity calls are given as the source filed them. No cut-off for these calls is given here.

How the values were obtained:
[1] = test system: Zika virus; assay: Antiviral activity against Zika virus infected in human BE(2)-C cells assessed as NS3 protein expression at 3.125 uM treated during 0 to 3 hrs post infection by Western blot analysis (reference value: 100%); format: functional
Procedure, shortened: (§1)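 Time-of-addition design: BE(2)C cells were infected with DENV-2 or ZIKV at MOI 1. Compound at 3.125 or 6.25 μM was present either during adsorption (0–3 hpi) or afterward (3–24 hpi). Viral protein was immunoblotted against actin, with the ratio as % of the solvent control.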

[2] = test system: Zika virus; assay: Antiviral activity against Zika virus infected in Stat1-/- mouse assessed as improvement in overall mouse survival at 4 to 8 mg/kg, po dosed 8 hrs after infection and ending at day 6 after infection (8 hrs delay) relative to control; format: functional, organism-based
Procedure, shortened: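 Stat1-/- mice, 6 weeks old, infected sc in the footpad with 5x10⁴ PFU of ZIKV PRVABC59. Oral dosing at 4 or 8 mg/kg/day, or PBS, started 8 h post-infection and ran daily up to day 6; n = 5. Survival was monitored for 12 d, with T50 by log-rank test.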

[3] = test system: dengue virus type 2; assay: Antiviral activity against Dengue virus 2 infected in human BE(2)-C cells transfected with shLacZ assessed as NS3 protein expression at 3.125 uM incubated for 48 hrs by Western blot analysis (reference value: 100%); format: functional
[4] = test system: dengue virus type 2; assay: Antiviral activity against Dengue virus 2 infected in human BE(2)-C cells assessed as NS3 protein expression at 6.25 uM treated during 3 to 24 hrs post infection by Western blot analysis (reference value: 100%); format: functional; procedure, shortened: as §1
[5] = test system: dengue virus type 2; assay: Antiviral activity against eGFP-fused Dengue virus 2 infected in human BE(2)-C cells assessed as viral infection level by measuring intensity of eGFP emission from infected cells at 1.56 uM incubated for 24 hrs relative to control; format: functional
Procedure, shortened: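 BE(2)C cells, in RPMI 1640 with 10% FBS, were infected with DENV-2-eGFP reporter virus (MOI 1) for 24 h with or without compound, using DMSO as solvent control. Cells were fixed in 4% paraformaldehyde and stained with Hoechst, then imaged by high-content analysis. eGFP intensity per cell number is given as % of solvent control. Values are means of 3 experiments.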

[6] = test system: Zika virus; assay: Antiviral activity against Zika virus infected in Stat1-/- mouse assessed as delay in virus-induced mouse mortality at 4 mg/kg/day, po dosed immediately following viral infection followed by daily dosing for 6 days (reference value: 13 days); format: functional, organism-based
[7] = test system: dengue virus type 2; assay: Antiviral activity against Dengue virus 2 infected in human BE(2)-C cells assessed as NS3 protein expression at 6.25 uM treated during 0 to 3 hrs post infection by Western blot analysis (reference value: 100%); format: functional; procedure, shortened: as §1
[8] = test system: dengue virus type 2; assay: Antiviral activity against Dengue virus 2 infected in human BE(2)-C cells assessed as reduction in NS3 protein expression at 3.125 to 6.25 uM treated during 3 to 24 hrs post infection by Western blot analysis; format: functional, organism-based; procedure, shortened: as §1
[9] = test system: dengue virus type 2; assay: Antiviral activity against Dengue virus 2 infected in human BE(2)-C cells assessed as reduction in NS3 protein expression at 3.125 to 6.25 uM treated during 0 to 3 hrs post infection by Western blot analysis; format: functional, organism-based; procedure, shortened: as §1
[10] = test system: Zika virus; assay: Antiviral activity against Zika virus infected in human BE(2)-C cells assessed as NS3 protein expression at 1.56 uM incubated for 48 hrs by Western blot analysis (reference value: 100%); format: functional
Procedure, shortened: (§2)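 BE(2)C cells were infected with ZIKV PRVABC59 at MOI 0.1 for 48 h, with or without compound at increasing concentrations. Viral protein was immunoblotted with actin as loading control. The band-density ratio was given as % of the solvent control. Mean ± SD, 3 independent experiments.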

[11] = test system: dengue virus type 2; assay: Antiviral activity against Dengue virus 2 infected in human BE(2)-C cells assessed as reduction in viral entry at 3.125 to 6.25 uM incubated for 90 mins by plaque-forming assay relative to control; format: functional; parameters: scale not given: the % may be the effect or the level left
Procedure, shortened: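 Virus entry: BE(2)C cells were incubated with DENV-2 or ZIKV for 90 min at 4 °C and washed cold. Cells were then treated with 3.125 or 6.25 μM compound at 37 °C for 1 h. Non-internalized virus was inactivated with 0.1 M glycine, pH 3, for 5 min. Cells were lysed by needle passage, and internalized virus was titrated by plaque assay. Mean ± SD, n = 3.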

[12] = test system: BE(2)-C; assay: Cytotoxicity against human BE(2)-C cells assessed as reduction in cell viability up to 12.5 uM incubated overnight by LDH assay relative to control; format: cell-based
Procedure, shortened: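 BE(2)C cells (RPMI 1640, 10% FBS) exposed overnight to compound at concentrations up to 12.5 μM; XTT (proliferation) or LDH release (cytotoxicity) read by absorbance at 490 nm. Values normalized to solvent control (%), mean ± SD of 3 independent experiments.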

[13] = test system: Zika virus; assay: Antiviral activity against Zika virus infected in human BE(2)-C cells assessed as suppression of viral-induced CaMKIIalpha activation at 3.125 uM incubated for 4 hrs by confocal microscopy; format: functional, organism-based
[14] = test system: Zika virus; assay: Antiviral activity against Zika virus infected in human BE(2)-C cells assessed as NS3 protein expression at 3.125 uM incubated for 48 hrs by Western blot analysis (reference value: 100%); format: functional; procedure, shortened: as §2
[15] = test system: dengue virus type 2; assay: Antiviral activity against Dengue virus 2 infected in human BE(2)-C cells assessed as NS3 protein expression incubated for 48 hrs by Western blot analysis; format: functional, organism-based
Procedure, shortened: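 BE(2)C neuroblastoma cells in RPMI 1640 with 10% FBS were infected with DENV-2 PL046 at MOI 0.1 for 48 h, without or with compound at increasing concentrations. NS3 was immunoblotted with actin as loading control. The NS3:actin densitometry ratio was expressed as % of the DMSO control. Mean ± SD of 3 independent experiments.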

[16] = test system: Zika virus; assay: Antiviral activity against Zika virus infected in human BE(2)-C cells assessed as reduction inNS3 protein expression at 3.125 to 6.25 uM treated during 0 to 3 hrs post infection by Western blot analysis; format: functional, organism-based; procedure, shortened: as §1
[17] = test system: dengue virus type 2; assay: Antiviral activity against DENV-2 NGC-N infected in Stat1-/- mouse assessed as reduction in viral load at 4 to 8mg/kg/day, po dosed immediately following viral infection followed by daily dosing for 3 day; format: functional, organism-based
Procedure, shortened: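 Stat1-/- mice infected with DENV-2 NGC-N (1x10⁵ PFU iv) or ZIKV PRVABC59 (5x10⁴ PFU sc, footpad), with oral dosing or PBS starting immediately. Serum was taken from the submandibular vein on day 3 post-infection. Viremia was measured by plaque assay and reported as individual values and mean; n = 5.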

[18] = test system: dengue virus type 2; assay: Antiviral activity against DENV-2 NGC-N infected in Stat1-/- mouse assessed as improvement in mouse survival by measuring median survival time at 2 mg/kg, po dosed 8 hrs after infection and ending at day 6 after infection (8 hrs delay) (reference value: 10 days); format: functional
[19] = test system: Zika virus; assay: Antiviral activity against Zika virus infected in human BE(2)-C cells assessed as NS3 protein expression at 3.125 uM treated during 3 to 24 hrs post infection by Western blot analysis (reference value: 100%); format: functional; procedure, shortened: as §1
[20] = test system: dengue virus type 2; assay: Antiviral activity against Dengue virus 2 infected in human BE(2)-C cells assessed as NS3 protein expression at 3.125 uM treated during 3 to 24 hrs post infection by Western blot analysis (reference value: 100%); format: functional; procedure, shortened: as §1

## COc1ccc(S(=O)(=O)N(CCCC(=O)C2CCCCCC2)c2ccccc2)cc1
[1]
  Activity: 60.1%
[2]
  Activity: inactive
[3]
  Activity: 62.2%
[4]
  Activity: 55.3%
[5]
  Activity: 31.8%
[6]
  Activity: inactive
[7]
  Activity: 27.3%
[8]
  Activity: inactive
[9]
  Activity: Dose-dependent effect
[10]
  Activity: 62.2%
[11]
  Activity: <=70%
[12]
  Activity: Non-Toxic
[13]
  Activity: Active
[14]
  Activity: 49.7%
[15]
  Activity: Dose-dependent effect
[16]
  Activity: Dose-dependent effect
[17]
  Activity: Active
[18]
  MST: 14 days
[19]
  Activity: 97.2%
[20]
  Activity: 78.3%
